Publication PMC2963662 (Neuropharmacology, 2010)

How the values were obtained:
Experiment in all cases: two-electrode voltage clamp, Xenopus oocytes
Type in all cases: cell-based
[1] = molecular target: α3β3γ2 GABAA receptor (rat, oocytes) (Rattus norvegicus, UniProt P18508+P20236); settings: read-out: α3
How it was run: (§1)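 Oocytes from Xenopus laevis were injected with mRNA made from rat GABAA subunit cDNAs. Two-electrode voltage clamp was done at room temperature, holding at −60 mV, with electrodes filled with […]. Cells were perfused at 6 ml/min with Ringer (90 mM NaCl, 5 mM HEPES pH 7.4, 1 mM MgCl2, KCl, CaCl2). Drug in 0.1% DMSO final was pre-applied for 30 sec, then co-applied with GABA until peak, with washes of up to 15 min.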

[2] = molecular target: α1β3γ2 GABAA receptor (rat, oocytes) (Rattus norvegicus, UniProt P18508+P62813); settings: read-out: α1
How it was run: as §1

[3] = molecular target: α5β3γ2 GABAA receptor (rat, oocytes) (Rattus norvegicus, UniProt P18508+P19969); settings: read-out: α5
How it was run: as §1

[4] = molecular target: α2β3γ2 GABAA receptor (rat, oocytes) (Rattus norvegicus, UniProt P18508+P23576); settings: read-out: α2
How it was run: as §1

Chain of α5β3γ2 GABAA receptor (rat, oocytes) (P19969 26-464): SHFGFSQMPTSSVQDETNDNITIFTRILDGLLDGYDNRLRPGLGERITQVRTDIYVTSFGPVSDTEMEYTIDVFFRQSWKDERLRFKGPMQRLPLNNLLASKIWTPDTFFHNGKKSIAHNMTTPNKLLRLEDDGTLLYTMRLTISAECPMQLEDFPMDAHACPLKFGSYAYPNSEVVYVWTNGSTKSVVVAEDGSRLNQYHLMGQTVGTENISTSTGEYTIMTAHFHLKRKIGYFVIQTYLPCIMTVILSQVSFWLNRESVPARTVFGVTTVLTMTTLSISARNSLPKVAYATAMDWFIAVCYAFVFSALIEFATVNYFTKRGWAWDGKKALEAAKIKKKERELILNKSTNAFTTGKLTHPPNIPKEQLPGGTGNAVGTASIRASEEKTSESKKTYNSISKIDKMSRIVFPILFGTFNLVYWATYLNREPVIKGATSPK
Chain of α5β3γ2 GABAA receptor (rat, oocytes) (P18508 39-466): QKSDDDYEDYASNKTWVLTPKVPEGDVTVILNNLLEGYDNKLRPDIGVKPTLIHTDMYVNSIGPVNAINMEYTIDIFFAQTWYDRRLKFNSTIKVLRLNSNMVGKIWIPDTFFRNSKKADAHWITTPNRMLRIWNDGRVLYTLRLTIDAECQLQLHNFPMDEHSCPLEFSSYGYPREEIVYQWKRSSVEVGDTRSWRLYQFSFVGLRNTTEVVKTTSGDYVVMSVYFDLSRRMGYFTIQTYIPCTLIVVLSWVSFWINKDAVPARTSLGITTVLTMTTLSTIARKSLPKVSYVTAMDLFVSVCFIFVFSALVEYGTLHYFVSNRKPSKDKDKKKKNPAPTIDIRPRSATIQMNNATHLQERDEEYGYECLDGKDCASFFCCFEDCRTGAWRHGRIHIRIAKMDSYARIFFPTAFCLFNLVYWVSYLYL
Chain of α5β3γ2 GABAA receptor (rat, oocytes) (P63079 26-473 partner): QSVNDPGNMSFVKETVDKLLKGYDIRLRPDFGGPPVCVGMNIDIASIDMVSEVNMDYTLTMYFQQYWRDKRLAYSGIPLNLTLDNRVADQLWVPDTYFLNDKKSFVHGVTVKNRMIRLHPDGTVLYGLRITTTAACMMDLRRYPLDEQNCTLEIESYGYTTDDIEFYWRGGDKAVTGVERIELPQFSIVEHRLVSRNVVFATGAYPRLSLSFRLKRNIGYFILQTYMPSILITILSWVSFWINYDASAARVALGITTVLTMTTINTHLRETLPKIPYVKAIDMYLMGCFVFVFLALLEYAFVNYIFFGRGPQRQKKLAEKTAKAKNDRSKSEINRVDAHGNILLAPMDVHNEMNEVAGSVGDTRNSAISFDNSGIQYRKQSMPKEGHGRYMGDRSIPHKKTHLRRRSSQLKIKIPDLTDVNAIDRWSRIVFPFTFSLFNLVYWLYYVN
Chain of α1β3γ2 GABAA receptor (rat, oocytes) (P62813 28-455): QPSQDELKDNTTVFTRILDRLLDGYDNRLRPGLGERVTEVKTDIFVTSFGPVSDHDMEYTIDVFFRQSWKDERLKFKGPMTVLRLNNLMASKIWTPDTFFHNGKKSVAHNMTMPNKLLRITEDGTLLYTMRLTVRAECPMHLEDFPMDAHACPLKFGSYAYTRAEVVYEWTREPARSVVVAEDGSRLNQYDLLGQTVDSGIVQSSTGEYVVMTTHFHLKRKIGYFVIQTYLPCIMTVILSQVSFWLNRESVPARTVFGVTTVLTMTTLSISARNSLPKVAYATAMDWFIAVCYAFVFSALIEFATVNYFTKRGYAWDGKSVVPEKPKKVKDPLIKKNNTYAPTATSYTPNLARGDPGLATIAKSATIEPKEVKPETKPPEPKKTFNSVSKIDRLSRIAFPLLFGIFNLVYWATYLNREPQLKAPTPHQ
Chain of α1β3γ2 GABAA receptor (rat, oocytes) (P18508 39-466): as the sequence (P18508 39-466) above
Chain of α1β3γ2 GABAA receptor (rat, oocytes) (P63079 26-473 partner): as the sequence (P63079 26-473 partner) above
Chain of α2β3γ2 GABAA receptor (rat, oocytes) (P23576 29-451): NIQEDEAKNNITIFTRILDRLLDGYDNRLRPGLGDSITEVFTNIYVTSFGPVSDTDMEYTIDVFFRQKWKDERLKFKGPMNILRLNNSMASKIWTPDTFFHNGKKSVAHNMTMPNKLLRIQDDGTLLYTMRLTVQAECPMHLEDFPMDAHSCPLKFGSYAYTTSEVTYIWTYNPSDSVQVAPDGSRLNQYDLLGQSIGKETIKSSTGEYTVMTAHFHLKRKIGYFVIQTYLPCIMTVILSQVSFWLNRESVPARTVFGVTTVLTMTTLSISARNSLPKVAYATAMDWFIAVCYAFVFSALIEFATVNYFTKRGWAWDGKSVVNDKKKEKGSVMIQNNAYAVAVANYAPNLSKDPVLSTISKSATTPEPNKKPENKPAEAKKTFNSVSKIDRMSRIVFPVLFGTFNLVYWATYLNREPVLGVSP
Chain of α2β3γ2 GABAA receptor (rat, oocytes) (P18508 39-466): as the sequence (P18508 39-466) above
Chain of α2β3γ2 GABAA receptor (rat, oocytes) (P63079 26-473 partner): as the sequence (P63079 26-473 partner) above
Chain of α3β3γ2 GABAA receptor (rat, oocytes) (P20236 29-493): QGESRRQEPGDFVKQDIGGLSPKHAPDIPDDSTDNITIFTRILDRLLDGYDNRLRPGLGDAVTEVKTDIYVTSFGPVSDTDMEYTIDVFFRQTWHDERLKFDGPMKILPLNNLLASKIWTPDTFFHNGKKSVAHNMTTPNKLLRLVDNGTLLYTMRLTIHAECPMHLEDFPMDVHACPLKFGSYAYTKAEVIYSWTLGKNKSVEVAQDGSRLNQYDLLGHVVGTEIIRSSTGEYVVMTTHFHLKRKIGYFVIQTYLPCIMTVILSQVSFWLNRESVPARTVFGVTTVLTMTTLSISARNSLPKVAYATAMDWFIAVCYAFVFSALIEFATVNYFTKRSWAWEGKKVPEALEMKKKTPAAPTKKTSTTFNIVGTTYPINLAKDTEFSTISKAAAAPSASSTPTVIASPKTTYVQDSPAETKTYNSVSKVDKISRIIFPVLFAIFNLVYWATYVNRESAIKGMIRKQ
Chain of α3β3γ2 GABAA receptor (rat, oocytes) (P18508 39-466): as the sequence (P18508 39-466) above
Chain of α3β3γ2 GABAA receptor (rat, oocytes) (P63079 26-473 partner): as the sequence (P63079 26-473 partner) above

Compound | activity at 1 µM [1] [%] | activity at 1 µM [2] [%] | activity at 1 µM [3] [%] | activity at 1 µM [4] [%]
CN1C(=O)CN=C(c2ccccc2)c2cc(Cl)ccc21 [Diazepam] | 752 | 314 | 342 | 536
C#Cc1ccc2c(c1)C(c1ccccc1F)=N[C@@H](C)c1c(C(=O)OCC)ncn1-2 [SH-053-2'F-S-CH3, (S)-8-ethynyl-6-(2-fluoro-phenyl)-4-methyl-4H-2,5,10b-triaza-benzo[e]azulene-3-carboxylic acid ethyl ester] | – | – | 389 | –
